In ChEMBL document CHEMBL1138620, “Synthesis and antiproliferative evaluation of pyrazolo[1,5-a]-1,3,5-triazine myoseverin derivatives” (Bioorg Med Chem, 2009):
The source made the active and inactive calls. No cut-off for these calls is given here.

Key:
MCF7 = experiment: Cytotoxicity against human MCF7 cells after 72 hrs by MTT assay; type: functional, cell-based; conditions: MCF7, 72 h
In short: (§1)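 Cells (5 × 10^3/well) were seeded and incubated 24 h before drug addition, then exposed for 72 h. MTT was added (5 mg/mL stock) and growth was taken as absorbance relative to untreated wells. IC50 is the dose giving 50% growth inhibition. Three experiments were run, each in triplicate. Media: D-MEM with 10% FCS for MCF-7, HCT116, SW48 and SW480; RPMI1640 with 10% FCS for Mes-sa and CEM.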

[1] = Cytotoxicity against human MES-SA cells after 72 hrs by MTT assay; type: functional, cell-based; in short: as §1
CCRF-CEM = experiment: Cytotoxicity against human CEM cells after 72 hrs by MTT assay; type: functional, cell-based; in short: as §1
HCT-116 [2] = experiment: Cytotoxicity against human HCT116 cells after 72 hrs by MTT assay; type: functional, cell-based; conditions: HCT-116, 72 h; in short: as §1
SW48 [3] = experiment: Cytotoxicity against human SW48 cells after 72 hrs by MTT assay; type: functional, cell-based; conditions: SW48, 72 h; in short: as §1
SW480 [4] = experiment: Cytotoxicity against human SW480 cells after 72 hrs by MTT assay; type: functional, cell-based; conditions: SW480, 72 h; in short: as §1
HCT-116 [5] = experiment: Cell cycle arrest in human HCT116 cells assessed as accumulation at G1 phase at 30 uM after 24 hrs by flow cytometry; type: functional
In short: (§2)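 Colorectal lines were cultured in D-MEM with 10% FCS and treated at 30 µM for 24 h. Cells (10^6/mL) were resuspended in propidium iodide solution, held at 4 °C overnight and analysed by flow cytometry for DNA content. Values are means of three experiments ± SD.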

HCT-116 [6] = experiment: Cell cycle arrest in human HCT116 cells assessed as accumulation at S phase at 30 uM after 24 hrs by flow cytometry; type: functional; in short: as §2
HCT-116 [7] = experiment: Cell cycle arrest in human HCT116 cells assessed as accumulation at G2/M phase at 30 uM after 24 hrs by flow cytometry; type: functional; in short: as §2
SW48 [8] = experiment: Cell cycle arrest in human SW48 cells assessed as accumulation at G1 phase at 30 uM after 24 hrs by flow cytometry; type: functional; in short: as §2
SW48 [9] = experiment: Cell cycle arrest in human SW48 cells assessed as accumulation at S phase at 30 uM after 24 hrs by flow cytometry; type: functional; in short: as §2
SW48 [10] = experiment: Cell cycle arrest in human SW48 cells assessed as accumulation at G2/M phase at 30 uM after 24 hrs by flow cytometry; type: functional; in short: as §2
SW480 [11] = experiment: Cell cycle arrest in human SW480 cells assessed as accumulation at G1 phase at 30 uM after 24 hrs by flow cytometry; type: functional; in short: as §2
SW480 [12] = experiment: Cell cycle arrest in human SW480 cells assessed as accumulation at S phase at 30 uM after 24 hrs by flow cytometry; type: functional; in short: as §2
SW480 [13] = experiment: Cell cycle arrest in human SW480 cells assessed as accumulation at G2/M phase at 30 uM after 24 hrs by flow cytometry; type: functional; in short: as §2
[14] = Inhibition of tubulin polymerization in bovine brain; design: species or system Bos taurus
In short: (§3)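 Purified bovine brain tubulin (29 µM) was added to PEM buffer (100 mM PIPES, 1 mM MgCl2, 1 mM EGTA) with increasing inhibitor concentrations, up to 100 µM, in DMSO at equal DMSO levels. Polymerization was followed by absorbance at 340 nm for at least 1 h at 37 °C, and IC50 was taken from concentration–response plots.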

HeLa [15] = experiment: Antimitotic activity in human HeLa cells expressing GFP-tubulin assessed as induction of mitotic deffects by flow cytometry; type: functional, cell-based
HeLa [16] = experiment: Antimitotic activity in human HeLa cells expressing GFP-tubulin assessed as block of G2/M phase after 24 hrs by flow cytometry; type: functional, cell-based
In short: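 HeLa cells were exposed to increasing inhibitor concentrations for 24 h. The percentage of G2/M cells was determined by flow cytometry, with nocodazole as the reference mitotic inhibitor.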

HeLa [17] = experiment: Antimitotic activity in human HeLa cells expressing GFP-tubulin assessed as aberration of mitotic spindle at 12 uM after 24 hrs by fluorescence microscopy; type: functional; conditions: in the assay text read “6 hrs” for “24 hrs”
In short: (§4)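 HeLa cells were grown in DMEM with 10% FBS at 37 °C in 5% CO2 and left to adhere for at least 36 h on poly-D-lysine-coated coverslips. Drugs were diluted in medium from 50 mM DMSO stocks. Cells were fixed with 1% paraformaldehyde then cold methanol and stained with anti-β-tubulin plus a FITC secondary, with propidium iodide counterstain. Aberrant spindles were scored as a percentage of total spindles counted.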

HeLa [18] = experiment: Antimitotic activity in human HeLa cells expressing GFP-tubulin assessed as increase in aberration of mitotic spindle after 24 hrs by fluorescence microscopy; type: functional, cell-based; conditions: in the assay text read “6 hrs” for “24 hrs”; in short: as §4
HeLa [19] = experiment: Antimitotic activity in human HeLa cells expressing GFP-tubulin assessed as collapse of spindle microtubule at 12 uM
Bos taurus = organism: Bos taurus; experiment: Inhibition of tubulin polymerization in bovine brain relative to baseline; conditions: concentration not given here; in short: as §3
HeLa [20] = experiment: Antimitotic activity in human HeLa cells expressing GFP-tubulin assessed as induction of mitotic deffects at 50 uM by flow cytometry; type: functional, cell-based

In the case of `COc1ccc(CNc2nc(NCc3ccc(OC)cc3)n3ncc(C(C)C)c3n2)cc1`, the IC50 (MCF7) is reported as 51.5 µM, the IC50 [1] is reported as 23 µM and the IC50 (CCRF-CEM) is reported as 5.4 µM. For the same compound, the IC50 (HCT-116 [2]) was 4.6 µM, the IC50 (SW48 [3]) was 2.6 µM and the IC50 (SW480 [4]) was 5.5 µM. It also gave an Activity (HCT-116 [5]) of 8%, an Activity (HCT-116 [6]) of 2.8% and an Activity (HCT-116 [7]) of 89.3%. The Activity (SW48 [8]) was 22.4%, the Activity (SW48 [9]) was 1.3% and the Activity (SW48 [10]) was 75.4%. The Activity (SW480 [11]) was 3%, the Activity (SW480 [12]) was 5.9% and the Activity (SW480 [13]) was 91.2%. For the same compound, the IC50 [14] was 3.6 µM, the Activity (HeLa [15]) was “Active” and the Activity (HeLa [16]) was “Active”. For the same compound, the Activity (HeLa [17]) was 100% and the Activity (HeLa [18]) was “Dose-dependent effect”.

`COc1ccc(CNc2nc(NCc3ccc(OC)cc3)c3ncn(C(C)C)c3n2)cc1` [MYOSEVERIN] showed an IC50 (MCF7) of 11.5 µM, an IC50 [1] of 8.5 µM and an IC50 (CCRF-CEM) of 5.7 µM. It also gave an IC50 (HCT-116 [2]) of 3.3 µM, an IC50 (SW48 [3]) of 2.7 µM and an IC50 (SW480 [4]) of 4.8 µM. For the same compound, the Activity (HCT-116 [5]) was 1.8%, the Activity (HCT-116 [6]) was 9.5% and the Activity (HCT-116 [7]) was 88%. It also gave an Activity (SW48 [8]) of 1%, an Activity (SW48 [9]) of 1% and an Activity (SW48 [10]) of 98%. The Activity (SW480 [11]) was 12.5%, the Activity (SW480 [12]) was 3% and the Activity (SW480 [13]) was 84.5%. The IC50 [14] was 3.6 µM, the Activity (HeLa [15]) was “Active” and the Activity (HeLa [16]) was “Active”. The Activity (HeLa [17]) was 100%, the Activity (HeLa [18]) was “Dose-dependent effect” and the Activity (HeLa [19]) was “Active”.

In the case of `COc1ccc(CNc2nc(NCc3ccc(OC)cc3)n3nccc3n2)cc1`, the IC50 (MCF7) is reported as 34 µM, the IC50 [1] is reported as 45 µM and the IC50 (CCRF-CEM) is reported as 13 µM. For the same compound, the IC50 (HCT-116 [2]) was 6.2 µM, the IC50 (SW48 [3]) was 5.2 µM and the IC50 (SW480 [4]) was 8.1 µM. It also gave an Activity (HCT-116 [5]) of 19%, an Activity (HCT-116 [6]) of 29% and an Activity (HCT-116 [7]) of 51%. For the same compound, the Activity (SW48 [8]) was 16%, the Activity (SW48 [9]) was 21% and the Activity (SW48 [10]) was 62%. It also gave an Activity (SW480 [11]) of 43%, an Activity (SW480 [12]) of 15% and an Activity (SW480 [13]) of 42%. The IC50 [14] was 3.4 µM, the Activity (HeLa [15]) was “Active” and the Activity (HeLa [16]) was “Active”. For the same compound, the Activity (HeLa [17]) was 100% and the Activity (HeLa [18]) was “Dose-dependent effect”.

Work on `COc1ccc(CNc2nc(NCc3ccc(OC)cc3)n3ncc(Br)c3n2)cc1` yielded an IC50 (MCF7) of 35.5 µM, an IC50 [1] of 43 µM and an IC50 (CCRF-CEM) of 38.5 µM. For the same compound, the IC50 (HCT-116 [2]) was 25 µM, the IC50 (SW48 [3]) was 7.5 µM and the IC50 (SW480 [4]) was 26.5 µM. The Activity (HCT-116 [5]) was 44%, the Activity (HCT-116 [6]) was 0.5% and the Activity (HCT-116 [7]) was 55.5%. The Activity (SW48 [8]) was 50%, the Activity (SW48 [9]) was 0.5% and the Activity (SW48 [10]) was 42.5%. It also gave an Activity (SW480 [11]) of 62%, an Activity (SW480 [12]) of 9% and an Activity (SW480 [13]) of 28%. The inhibition (Bos taurus) was 50% and the Activity (HeLa [20]) was “inactive”.
